High-throughput results from PubChem.
Mdm2-MdmX inh: inhibitors of human Mdm2-MdmX association, primary screen, cell-based, luminescence, split luciferase, SaOS-2, uHTS | SaOS-2 split-luciferase Mdm2/MdmX complementation | 330,000 tested, 3% active | inhibition, % at 8 µM | AID 485346, 2010 | Protein Mdm4 (Homo sapiens) + E3 ubiquitin-protein ligase Mdm2 (Homo sapiens), …;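 active means inhibition of at least 50% at 8 µM in the primary screen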
Target sequence (O15151 whole entry, looked up): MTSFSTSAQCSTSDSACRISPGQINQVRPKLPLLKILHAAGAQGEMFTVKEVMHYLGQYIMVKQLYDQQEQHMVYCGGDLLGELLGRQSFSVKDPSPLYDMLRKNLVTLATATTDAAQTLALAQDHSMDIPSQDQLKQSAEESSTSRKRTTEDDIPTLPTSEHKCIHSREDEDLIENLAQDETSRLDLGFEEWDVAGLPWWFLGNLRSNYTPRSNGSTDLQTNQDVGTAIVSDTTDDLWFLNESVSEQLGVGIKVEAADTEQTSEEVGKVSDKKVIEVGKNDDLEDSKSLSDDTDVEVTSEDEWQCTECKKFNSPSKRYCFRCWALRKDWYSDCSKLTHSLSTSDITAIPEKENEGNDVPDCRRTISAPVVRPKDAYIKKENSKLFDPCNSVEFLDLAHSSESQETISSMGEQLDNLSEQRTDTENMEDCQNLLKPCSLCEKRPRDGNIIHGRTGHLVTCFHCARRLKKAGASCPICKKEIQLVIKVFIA
Target sequence (Q00987 whole entry, looked up): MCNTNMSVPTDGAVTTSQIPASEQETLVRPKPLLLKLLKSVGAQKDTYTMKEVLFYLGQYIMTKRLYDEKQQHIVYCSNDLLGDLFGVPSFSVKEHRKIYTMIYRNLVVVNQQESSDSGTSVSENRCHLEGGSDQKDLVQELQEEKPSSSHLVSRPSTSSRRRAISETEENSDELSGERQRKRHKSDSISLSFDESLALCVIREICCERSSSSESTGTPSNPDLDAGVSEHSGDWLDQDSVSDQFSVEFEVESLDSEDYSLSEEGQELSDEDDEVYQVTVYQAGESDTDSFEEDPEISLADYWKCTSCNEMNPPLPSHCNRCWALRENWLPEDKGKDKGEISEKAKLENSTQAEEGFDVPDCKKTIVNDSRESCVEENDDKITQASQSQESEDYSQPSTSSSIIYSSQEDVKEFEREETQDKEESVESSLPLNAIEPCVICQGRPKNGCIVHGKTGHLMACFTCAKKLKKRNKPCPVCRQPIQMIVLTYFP
Beta apoptosis: inhibitors of cytokine-induced beta cell apoptosis, primary screen, luminescence; 300,000 tested, 0.8% active; INS-1E cytokine-induced death, ATP luminescence, 48 h; percent of positive-control rescue, neutral wells zero; protection from apoptosis, % (no concentration beside the values);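 active means Every replicate reaches about 75%, or at least half do and their mean reaches it too, limit read from the data; inconclusive means At least half of replicates reach the limit but their mean does not; inactive means Under half of replicates reach the limit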;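 further: higher means more ATP so stronger rescue from cytokine killing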
CSC inhib: cancer stem cell viability inhibitors, primary screen, luminescence; inhibition, % at 7.5 µM; AID 2717, 2010; 300,000 tested, 1.1% active; cancer stem cell-like cells viability; in the data active means inhibition above about 75%; inconclusive means no clear call, values can overlap the other calls; tested in HMLE shEcad cells
Calb FLC: C. albicans growth inhibition with fluconazole, primary screen, CaCi-2 strain, Alamar Blue fluorescence. C. albicans CaCi-2 (fluconazole-resistant clinical isolate) + fluconazole, 48 h. growth inhibition, % (no concentration beside the values). 300,000 tested, 0.57% active;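 active means growth inhibition above about 58% in most replicates, limit read from the data, passing the limit was not always enough; inconclusive means exactly half the replicates above a set limit; inactive means most replicates below a set limit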;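 further: all wells also contain fluconazole at 8 µg/ml as a sub-toxic cotreatment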
SKKanGAS inh: S. pyogenes SKKanGAS growth inhibitors in kanamycin, primary screen, streptokinase expression inhibitor project, SKKanGAS strain, BacTiter-Glo luminescence. inhibition, % at 7.5 µM. 6 h. 300,000 tested, 1.3% active;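 active means mean replicate score, as percent of positive control median, at least 50; inconclusive means mean below 50 but one replicate at or above 50; inactive means mean and every replicate below 50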;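 further: strain carries kanamycin resistance gene driven by streptokinase promoter and grows in 40 µg/ml kanamycin; loss of luminescence reflects streptokinase promoter inhibition or plain growth inhibition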
T cruzi repl: inhibitors of intracellular T. cruzi growth, primary screen, luminescence, NIH3T3 host cells; T. cruzi beta-gal in NIH3T3, 90 h; inhibition, % (no concentration beside the values); 300,000 tested, 1.4% active; AID 1885, 2009;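 active means mean inhibition across valid replicates above about 55%, limit read from the data; inconclusive means mean below that limit but half or more replicates reach it; inactive means mean below it, under half of replicates reach it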;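 further: signal also drops with host cell toxicity which is not excluded here; higher percent means less beta-gal luminescence so fewer parasites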
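Test system: β-gal T. cruzi (Tulahuen C4) inside NIH/3T3 cells / Quantity: 5,000 cells/well / Measured by: luminescence from GalScreen with 0.05% NP40, read after 60 min / Medium: DMEM plus 2% FBS / Measure: parasite load inhibition, % / Reagent: Tulahuen C4 trypomastigotes, 5000/well / Schedule: co-culture of at least 90 h after 3 h attachment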
Large screens that a line does not name were inactive. This is a sample that favours compounds with a hit; in the whole collection about 5.7% have one here.

COc1cc(/C=N/N(c2ccccc2)c2ccccc2)ccc1O	CSC inhib 99
COc1ccc(NC(=O)COC(=O)c2ccc(Cl)c(S(N)(=O)=O)c2)c([N+](=O)[O-])c1	none
CCOC(=O)c1c(C)[n+](-c2ccc(C)cc2)c(CC)c2cc(OC)c(OC)cc12	T cruzi repl 55.1
COc1ccc(NC(=O)C2CCN(S(=O)(=O)c3ccc4c(c3)NC(=O)C(C)S4)CC2)cc1 (configuration not stated)	none
C/C(=N\Nc1nc2ccccc2s1)c1ccc(Br)s1	Beta apoptosis 90, CSC inhib 84, SKKanGAS inh 92
COc1ccc(NC(=O)C(=O)NCC(=O)Nc2cc(OC)ccc2OC)cc1	none
COc1cnc(-c2ccccn2)nc1Sc1ccc(C)cc1	Beta apoptosis 92, SKKanGAS inh 67
CCN(CC)CCCNC(=S)N1CCN(c2nc(-c3ccc(F)cc3)cs2)CC1	CSC inhib 93
CCOC(=O)OC(C)OC(=O)[C@@H]1N2C(=O)[C@@H](NC(=O)[C@H](N)c3ccccc3)[C@H]2SC1(C)C (some centres not stated)	none (no result: Calb FLC, SKKanGAS inh, T cruzi repl)
Cc1ccc([N+](=O)[O-])cc1S(=O)(=O)Nc1ccc(OCC(=O)N2CCOCC2)cc1	none
COc1cnc(-c2ccccn2)nc1Oc1ccc(F)cc1F	none
O=C(CCCN1C(=O)/C(=C/c2ccccc2)SC1=S)NCCCn1ccnc1	Beta apoptosis 121, CSC inhib 90
COc1ccc(COc2cc(-c3cccc(OC)c3)nc3ccc(NC(C)=O)cc23)cc1	T cruzi repl 68.3
COc1ccc(-c2cc(C(F)(F)F)nc(NCc3cccs3)n2)cc1	SKKanGAS inh 74, T cruzi repl 55
COc1ccc(OC)c(NC(=O)Cn2nc(C)c3ccccc3c2=O)c1	none
O=C(NCc1cccnc1)c1ccc(NC(=O)c2cccc([N+](=O)[O-])c2)cc1	Beta apoptosis 140
CCN(C(=O)c1ccc(S(=O)(=O)N2CCCC2)cc1)C1CCS(=O)(=O)C1 (configuration not stated)	none
CC(=O)NNC(=S)NC(=O)C(c1ccccc1)c1ccccc1	Calb FLC 99, SKKanGAS inh 61
N#C/C(=C\c1ccc(-c2cccc([N+](=O)[O-])c2)o1)C(=O)Nc1nc(-c2cccs2)cs1	none
CC(C)OCCCNc1ncnc2c1[nH]c1ccccc12	Beta apoptosis 125.2 (no result: CSC inhib)
O=C(/C=C/c1ccc2c(c1)OCO2)Nc1ccc(Cl)cn1	CSC inhib 88
FC(F)(F)c1cc(-c2ccc(Cl)cc2)nc(NCc2cccnc2)n1	CSC inhib 77, T cruzi repl 70
CCOC(=O)c1c(O)cc(C)[nH]c1=O	none
Cc1ccccc1NC(=O)c1cn(-c2ccccc2)nc1-c1ccccc1	none
CCc1ccc(/C=C2/SC(=S)N(CC(=O)Nc3nc4ccccc4s3)C2=O)cc1	SKKanGAS inh 79
COc1ccc(C2=Nn3c(nnc3-c3ccc(OC)cc3)SC2)cc1	none (no result: Mdm2-MdmX inh)
O=C(Oc1cccc(Nc2ncnc3ccccc23)c1)c1ccccc1Cl	SKKanGAS inh 60.6
Cc1cc(NC(=O)/C=C/c2ccc(Br)cc2)no1	none
O=C(c1ccccc1)c1cc2ccc(O)cc2oc1=O	SKKanGAS inh 62
CSc1cnn(Cc2ccccc2)c(=O)c1SCc1ccccc1	SKKanGAS inh 68 (no result: Mdm2-MdmX inh)
COc1ccc(/C=C2\SC(=S)N(NS(=O)(=O)c3ccc(C)cc3)C2=O)c(OC)c1	none
CS(=O)(=O)N(CC(=O)Nc1c(F)cccc1F)c1ccc(C23CC4CC(CC(C4)C2)C3)cc1	T cruzi repl 70
COc1ccc(C(=O)NC(=S)NNC(=O)c2cccc(C)c2)cc1	SKKanGAS inh 113
Cc1noc(C)c1COc1cccc(C(=O)Nc2ccc(OCc3ccccc3)cc2)c1	CSC inhib 98
O=C(COc1ccccc1)NNC(=S)NC(=O)c1ccc(Cl)cc1Cl	Calb FLC 105, SKKanGAS inh 77
CC(C)N1CCc2c(sc(NC(=O)c3nc4ccccc4s3)c2C(N)=O)C1	Calb FLC 119
Cn1c(N)c(Sc2ccc(F)cc2)c(=O)n(C)c1=O	Calb FLC inconclusive
COc1ccc(/C=N/N(c2ccccc2)c2ccccc2)cc1O	CSC inhib 81
CCOC(=O)c1cnc2ccc(OCC)cc2c1NCc1ccccc1OC	CSC inhib 76
CCC1(C)Cc2ccccc2-c2c1c(=O)n(Cc1ccccc1)c1nnnn21 (configuration not stated)	CSC inhib 135, SKKanGAS inh 69
Cc1cc(C(=O)N/N=C/c2ccc3c(c2)OCO3)c(C)n1-c1ccc(F)cc1	none
COc1ccc(/C=C2/SC(=S)N(Cc3ccccc3)C2=O)cc1O	none
CCOc1ccc(/C=C2\SC(=S)N(NS(=O)(=O)c3ccccc3)C2=O)cc1OC	none
COC1=C(Nc2ccccc2OC)C(=O)c2ccccc2C1=O	Beta apoptosis 83
CC(=O)c1sc(NC(=O)CSCc2c(C)noc2C)nc1-c1ccccc1	none (no result: Calb FLC, SKKanGAS inh, T cruzi repl)
Cc1cccc2c1NC(C)CC2C (configuration not stated)	T cruzi repl 59 (no result: Calb FLC)
O=S(=O)(/N=C(/Nc1ccccn1)c1ccccc1)c1ccc(F)cc1	none
O=C(CCCn1cnc([N+](=O)[O-])n1)Nc1ccc(Cl)c(Cl)c1	T cruzi repl 82
Nc1nonc1-n1nnc(C(=O)N/N=C/c2ccoc2)c1CSc1ccc(Cl)cc1	none
Cc1ccc(C(=O)NCc2ccco2)cc1S(=O)(=O)N1CCCC1	none
CCCCn1c(=O)[nH]c(=O)c2c1nc(CN(C)Cc1cccc(OC)c1OC)n2CCC	none (no result: Mdm2-MdmX inh)
O=C(Nc1ccc(F)cc1)c1ccccc1F	none
c1ccc(C(CN2CCOCC2)c2ccccc2)cc1	none
COC(=O)C(CC(=O)O)NCc1ccco1 (configuration not stated)	none
CCCOc1ccc(C(=O)NNC(=S)NC(=O)CC)cc1	Calb FLC 85, SKKanGAS inh 106
Cn1c(=O)c2c(ncn2CC(=O)OCC(=O)c2ccc(F)c(F)c2)n(C)c1=O	none
COc1ccccc1/C=C1\S/C(=N/NC(=O)c2cccc(Br)c2)NC1=O	CSC inhib 114, Calb FLC inconclusive, SKKanGAS inh 81
N#C/C(=C\c1c(F)cccc1Cl)S(=O)(=O)c1ccccn1	none
CON/C=C(\C=Nc1ccc(Cl)cc1Cl)c1ncc(C(F)(F)F)cc1Cl	Calb FLC 94
COC(=O)CC1C(=O)NCCN1Cc1cn(-c2ccc(C)cc2)nc1-c1cccc(C)c1 (configuration not stated)	none
